Measurements pooled from the literature.
Protocols differ between the studies behind these lines.
Target: G protein-coupled receptor kinase 4 (GRK4, Homo sapiens, UniProt P32298)

O=C(Nc1cnn(-c2csc(C(=O)NC3COC3)c2)c1)Nc1ccccc1Cl — remaining activity (enzyme activity; inhibitor; 5 µM): 97%
c1ccc(N2CCN(Cc3nc4ccccc4[nH]3)CC2)nc1 — remaining binding (binding; competition with immobilised ligand; 1 µM): 100%
CCCS(=O)(=O)Nc1ccc(F)c(C(=O)c2c[nH]c3ncc(-c4ccc(Cl)cc4)cc23)c1F — inhibition (enzyme activity; inhibitor; 1 µM): < 10%
Cc1sc(C(=O)NC2COC2)cc1-n1cc(NC(=O)Nc2c(F)cccc2Cl)cn1 — remaining activity (enzyme activity; inhibitor; 10 µM): 113%
C[C@H](c1ccc(F)cc1)N(Cc1cccc(C(=O)O)c1)C(=O)c1cnc2ccccc2c1 — remaining binding (cell-free assay; competition with immobilised ligand; 1 µM): 100%
CS(=O)(=O)CCNCc1ccc(-c2ccc3ncnc(Nc4ccc(OCc5cccc(F)c5)c(Cl)c4)c3c2)o1 — remaining signal (cell-free assay; 0.5 µM): 90.3%
COc1cc2ncnc(Nc3ccc(Oc4ccccc4)cc3C)c2cc1OC — inhibition (enzyme activity; inhibitor; 1 µM): -2%
Cc1noc([C@H]2C[C@@H](c3ccc(C(F)(F)F)cc3)CN(C(=O)N3CCS(=O)(=O)C3)C2)n1 — remaining binding (cell-free assay; competition with immobilised ligand; 1 µM): 99%
CN(C)C1CCN(CC#Cc2nn(C3CCCC3)c3nc(NCc4ccccc4)ncc23)C1 (stereo not shown) — inhibition (enzyme activity; inhibitor; FRET; 1 µM): 11%
COc1cc2c(N3CCN(C(=O)Nc4ccc(OC(C)C)cc4)CC3)ncnc2cc1OCCCN1CCCCC1 — remaining signal (cell-free assay; 0.5 µM): 106%
O=C(N[C@H]1CCCCC/C=C\C2C[C@@]2(C(=O)O)NC(=O)[C@@H]2C[C@@H](Oc3ccncc3)CN2C1=O)OC1CCCC1 (stereo partly shown) — remaining binding (binding; competition with immobilised ligand; 1 µM): 80%
CCN(CC)CCNC(=O)c1c(C)[nH]c(/C=C2\C(=O)Nc3ccc(F)cc32)c1C — remaining signal (cell-free assay; 0.5 µM): 75.8%
CC(C)(C)c1nc(-c2cccc(NS(=O)(=O)c3c(F)cccc3F)c2F)c(-c2ccnc(N)n2)s1 — remaining activity (enzyme activity; inhibitor; radiometric; 1 µM): 59%
